Vif imaging = HIV Vif self-association inhibitors, primary screen, imaging, HEK293T, single point | HEK293T cells, Vif self-association by quenched fluorescence, 24 h | inhibition, % at 7.49 µM | 0.35% of 340,000 active | AID 602346, 2012; in the data active = inhibition above about 50%, passing the limit was not always enough; inconclusive = no clear call, values can overlap the other calls; inactive = below about 31%
Casp6 inh = human caspase-6 inhibitors, primary screen, biochemical, VEID-R110 fluorescence, single point, set 2; P55212; purified caspase-6, Z-VEID-R110 cleavage fluorescence; inhibition, % at 12.5 µM; 0.53% of 350,000 active;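 active = mean inhibition across replicates at least about 35%, with every replicate also reaching that limit, limit read from the data; inconclusive = only one of the two criteria met; inactive = neither criterion met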;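 also: 0% = median of neutral control wells and 100% = no fluorescence left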
Target sequence (P55212 24-179 limits assumed): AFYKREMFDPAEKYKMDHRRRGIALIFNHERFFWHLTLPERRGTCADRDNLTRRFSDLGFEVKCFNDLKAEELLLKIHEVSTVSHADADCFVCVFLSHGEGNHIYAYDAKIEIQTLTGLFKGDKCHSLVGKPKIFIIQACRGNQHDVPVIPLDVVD
Target sequence (P55212 194-293 limits assumed): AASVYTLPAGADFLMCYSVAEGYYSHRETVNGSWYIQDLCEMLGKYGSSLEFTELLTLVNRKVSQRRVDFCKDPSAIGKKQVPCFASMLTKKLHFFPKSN
T cell HTS = modulators of CD8 T cell-vesicle binding, primary screen, mouse 2C CD8+ T cells, flow cytometry; 2C CD8+ T cell-vesicle binding; stronger effect = lower value; response (vesicle binding), % at 7 µM; 0.068% of 330,000 active; AID 2052, 2009;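 active = response, share of CD8 T cells binding vesicles, and their 90th percentile fluorescence all below set limits, cut at about 80% in these data, passing the limit was not always enough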;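 also: values below 100% mean blocked vesicle binding to the CD8+ T cells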
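Test system: purified 2C TCR transgenic mouse naive CD8+ T cells. Probe or stimulus: QL9-peptide-loaded Drosophila micro-vesicles bearing Ld, ICAM-1 and B7-1. Incubation: binding step 1.5 h, 37 °C, antibody labelling 20 min, ice. Measured by: flow cytometry of vesicle-bound cells.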
Myeloid diff 2 = induction of myeloid progenitor differentiation, primary screen, cell-based, flow cytometry, MLPCN library; 1% of 360,000 active; calls only at 10 µM; ER-HoxA9 myeloid progenitors, lysozyme-GFP differentiation;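 active = normalized GFP-positive differentiation at or above the plate's own cutoff, the solvent-only control mean plus 3 SD; inconclusive = no clear call, values can overlap the other calls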;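 also: cells exposed to compound for four days before flow analysis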
The depositor's hits bear a star; i = inactive; ? = inconclusive; · = no result shown; + = active, no number. Hits are enriched below; roughly 1.4% of the tested compounds scored in any of these assays.

SMILES | Vif imaging | Casp6 inh | T cell HTS | Myeloid diff 2
COC(=O)c1ccccc1NC(=O)Nc1cc(C)ccn1 | -3 | -4 | 412 | i
O=C(Nc1ccc2c(c1)OCO2)N[C@@H]1CC[C@H](CCNC(=O)C2CCOCC2)O[C@H]1CO | · | -3 | · | ·
COc1ccc(N2CCN(Cc3nc(N)nc(Nc4ccccc4OC)n3)CC2)cc1 | 4 | · | 293 | i
c1ccc(-c2c[n+]3c(n2-c2ccccc2)CCC3)cc1 | 12 | -1 | 330 | +
COc1ccc(-c2cc(C(=O)Nc3cnn(Cc4ccccc4C)c3)no2)cc1OC | 86* | 6 | 494 | i
O=C(NNC(=O)c1ccccc1Br)c1ccc2nc[nH]c2c1 | 6 | 47* | 696 | i
CN1c2ccc(-c3ccccc3)cc2[C@H]2[C@H](CCN2C(=O)c2ccncc2)[C@@H]1CO | · | -2 | · | ·
CO[C@@H]1CN(C)C(=O)c2ccc(NS(C)(=O)=O)cc2OC[C@H](C)N(C(=O)NC(C)C)C[C@@H]1C | · | -1 | · | ·
CCNc1nc(Cl)nc(NCc2ccccc2)n1 | 0 | · | 795 | i
Cc1ccc(C(=O)NC(N2CCCC2)C(Cl)(Cl)Cl)cc1 (configuration not stated) | 56* | · | 512 | i
Cc1ccc(NC(=O)C2CCCN(S(=O)(=O)c3cnc[nH]3)C2)c(Br)c1 (configuration not stated) | 14 | 1 | 441 | i
CCCCn1nc(NC(=O)CC(C)C)c2cc3cc(OC)ccc3nc21 | -7 | 0 | 67 | i
CCOC(=O)Cn1c(-c2nonc2NC(=O)c2ccccc2F)nc2ccccc21 | 1 | · | 834 | +
COc1cc2c(cc1OC)-c1nc3ccccc3c(=O)n1C(C)(C)C2 | 23 | · | 134 | +
CCCCNC(=O)/C(C#N)=C/c1ccc2c(c1)OCCO2 | 1 | 2 | 0.0* | i
COc1cccc(-c2ccc([C@H]3[C@@H](CO)N(C(=O)c4ccccn4)[C@H]3C#N)cc2)c1 | · | -3 | · | ·
COc1ccc2c(c1OC)C(=O)N(c1ccc(C)c(C)c1)C2=O | 2 | · | 309 | i
Nc1c(C(=O)C2CC2)sc2nc(-c3ccccc3)cc(C(F)(F)F)c12 | 24 | · | 616 | +
CC(=O)c1ccccc1NS(=O)(=O)c1cccc2nsnc12 | -2 | 56* | 532 | i
CC(C)CC(=O)NC(=S)Nc1ccc(CN2CCOCC2)cc1 | 6 | -4 | 457 | i
COc1cc(NC(=O)c2cccnc2)c(Cl)cc1NC(=O)c1ccc(Cl)cc1 | 12 | -1 | 181 | i
Cc1cccc(/C=C/C(=O)c2ccc([N+](=O)[O-])o2)c1 | 62* | 1 | 214 | ?
CCOC(=O)C1CCN(CC(O)COc2ccc(C(C)(C)C)cc2)CC1 (configuration not stated) | -1 | · | 776 | +
COc1ccc(OC)c(NC(=O)c2nc(-c3ccccc3)oc2C)c1 | 114* | -2 | 598 | i
C[C@H]1CCCCO[C@H](CN(C)C(=O)Nc2ccccc2)[C@@H](C)CN([C@@H](C)CO)C(=O)c2cc(NS(=O)(=O)c3cccs3)ccc2O1 | · | 0 | · | ·
SMILES | Vif imaging | Casp6 inh | T cell HTS | Myeloid diff 2
O=C(O)C1CC=CCC1C(=O)NCc1ccc2c(c1)OCO2 (configuration not stated) | -12 | · | 699 | +
C[C@@H]1CN([C@@H](C)CO)C(=O)CCCn2nncc2CO[C@@H]1CN(C)CC1CC1 | · | 4 | · | ·
COc1cccc(/C(O)=C/c2nc3ccc(C(=O)NCCc4cccc(C)c4)cc3[nH]c2=O)c1 | -2 | · | 468 | +
CC1CC2(CCCCC2)Nc2ccc3ccccc3c21 (configuration not stated) | -48 | · | 204 | +
CC(=O)Oc1ccc(N(C(C)=O)S(=O)(=O)c2ccc(C)cc2)c2ccccc12 | -3 | 0 | 241 | +
COCCN1C(=O)C(=O)/C(=C(/O)c2cccc(OC)c2)C1c1ccc(C)o1 (configuration not stated) | · | · | 75* | i
CC(C)C#Cc1cnc2c(c1)C(=O)N([C@@H](C)CO)C[C@H](C)[C@@H](CN(C)C(=O)Cc1ccccn1)O2 | · | 4 | · | ·
COc1ccc(-c2cc(C(=O)NC(Cc3cc4ccccc4[nH]3)C(=O)O)c(C)o2)cc1OC (configuration not stated) | 0 | 48* | 324 | i
O=C(/C=C/c1ccc(Cl)cc1)Nc1nccs1 | 0 | 64* | · | +
O=C(N/N=C1\C/C(=N\NC(=O)c2ccncc2)c2ccccc21)c1ccncc1 | 34 | 90* | 417 | i
COCCSc1nnc(NS(=O)(=O)c2ccc(C)cc2)s1 | -1 | -1 | 258 | i
CC[n+]1c(/C=C/N(C)c2ccccc2)oc2ccc(F)cc21 | -6 | · | 243 | ?
C[C@H](CO)N1C[C@H](C)[C@@H](CN(C)S(=O)(=O)c2cn(C)cn2)Oc2ccc(NC(=O)C3CCCCC3)cc2CC1=O | · | 1 | · | ·
O=[N+]([O-])c1ccccc1NC(=S)N/N=C/c1ccc(O)c(O)c1 | 14 | 53* | 113 | i
Cc1ccc(NC(=O)CN2C(=O)S/C(=C/c3ccc(-c4cc(C(=O)O)ccc4C)o3)C2=O)cc1C | -3 | · | 163 | i
CCOc1ccc(N(CC(=O)N2CCc3ccccc32)S(=O)(=O)c2c(C)noc2C)cc1 | -7 | -3 | 514 | +
COc1ccc(NC(=O)Nc2ccc3c(c2)C(=O)N([C@H](C)CO)C[C@H](C)[C@@H](CN(C)C(=O)Nc2ccc(C(F)(F)F)cc2)OCCCC[C@H](C)O3)cc1 | · | 0 | · | ·
O=C1CC(=O)N(C2CCCCC2)C(=O)N1c1ccccc1S(=O)(=O)Oc1ccccc1 | -2 | 1 | · | +
Cc1ccccc1-c1nc(CS(=O)(=O)CC(=O)NCCN2CCCC2)c(C)o1 | -9 | 36* | 894 | i
O=C(Nc1ccc(Cl)cc1)N[C@H]1CC[C@H](CCNC(=O)c2cc(Cl)cc(Cl)c2)O[C@@H]1CO | · | 2 | · | ·
Cc1ccc(S(=O)(=O)Nc2ccc3c(c2)CC(=O)N([C@@H](C)CO)C[C@@H](C)[C@H](CN(C)Cc2ccc(C(=O)O)cc2)O3)cc1 | · | 2 | · | ·
O=C(C[C@H]1C=C[C@@H](NS(=O)(=O)c2ccccc2F)[C@H](CO)O1)NCCCN1CCOCC1 | · | 2 | · | ·
CN(C)c1ccc2c(c1)[C@H]1C[C@H](CC(=O)N3CCCCC3)O[C@@H](CO)[C@H]1O2 | · | 2 | · | ·
COc1ccccc1OC(=O)CCc1nc2ccccc2s1 | 17 | 5 | 108 | +
COc1cccc(C(C)(O)c2nc(-c3ccccc3OC)cs2)c1 (configuration not stated) | 57* | 1 | · | i

High-throughput results: PubChem, several laboratories
